Compound activity (PubChem BioAssay)
Shown are actives, neighbours in structure and some others; about 4.5% of the full set was active somewhere.
PERK inh = human PERK inhibition, primary cell-based screen. Q9NZJ5. CHO PERK-DD fusion, SEAP luminescence translation reporter. inhibition, % at 5.6 µM. actives 0.17% (n = 220,000). AID 1416;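 active = inhibition above the mean inhibition of all tested compounds plus 3 SD, set separately per screening campaign, cut at about 2.9% in these data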;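 also: PERK kinase domain activated by AP20187 dimerizer at 100 nM; 0% = DMSO with dimerizer and 100% = rapamycin at 8.4 µM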
NF-kB expr up = raises NF-kB expression in human neuronal cells. NF-kB reporter expression; stronger effect = higher value. fold change at 12.5 µM. actives 1.6% (n = 190,000). AID 1239; in the data active = fold change above about 3.3
APP 5'UTR act = activates APP 5'UTR luciferase reporter; SH-SY5Y APP 5'UTR luciferase reporter, luminescence; zero percent = DMSO vehicle wells; activation, % at 2 µM; actives 1% (n = 190,000); AID 1276;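 active = activation above a set limit, based on mean plus 3 SD of controls, cut at about 140% in these data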
STAT1 act = increases IFN-gamma driven STAT1 reporter signal | NIH 3T3 STAT1-luciferase reporter, luminescence; 100% = IFN-gamma alone, no compound | activation (% of control), % at 5.5 µM | actives 2.6% (n = 200,000) | AID 932;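 active = activation above the screen-wide mean activation plus 3 SD, cut at about 130% in these data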;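 also: raw ratio to IFN-gamma control signal so 100% means no change and 0% no light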
AHR act = activators of human aryl hydrocarbon receptor; AHR-responsive luciferase reporter cells, luminescence; activation, % at 5 µM; actives 2.5% (n = 320,000); P35869; in the data active = activation above about 47%;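 also: 0% = vehicle wells and 100% = reference agonist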
MDM2 E3 inh = Mdm2 E3 ligase (human) inhibition | Q00987 | cell-based MDM2 ubiquitination luciferase reporter, 2 h; 0 = plate control, 100 = twice control, blank-subtracted | signal enhancement, % at 5 µM | actives 0.11% (n = 210,000) | AID 1230;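 active = signal enhancement of 30% or more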;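 also: luminescence tracks abundance of the self-degrading MDM2-luciferase fusion protein; higher signal means inhibition of MDM2 E3 ligase activity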
Target sequence (Q00987 whole entry, looked up, the tested form may be a part): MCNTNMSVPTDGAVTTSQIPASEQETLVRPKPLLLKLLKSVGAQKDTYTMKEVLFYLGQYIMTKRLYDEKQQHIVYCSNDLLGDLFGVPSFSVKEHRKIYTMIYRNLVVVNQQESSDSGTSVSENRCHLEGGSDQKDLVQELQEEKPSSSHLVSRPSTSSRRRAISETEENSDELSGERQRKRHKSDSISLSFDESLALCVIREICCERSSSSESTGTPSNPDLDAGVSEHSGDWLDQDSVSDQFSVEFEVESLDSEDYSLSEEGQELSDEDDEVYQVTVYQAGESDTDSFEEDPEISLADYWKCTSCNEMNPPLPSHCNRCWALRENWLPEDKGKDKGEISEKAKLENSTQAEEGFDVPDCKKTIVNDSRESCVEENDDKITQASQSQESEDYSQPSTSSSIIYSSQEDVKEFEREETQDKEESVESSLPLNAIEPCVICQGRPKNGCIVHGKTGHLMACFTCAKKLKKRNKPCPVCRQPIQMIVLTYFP
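Test system: stable mammalian line carrying autodegrading MDM2–luciferase fusion reporter; quantity: 2000 cells in each well; times: 4 h cell settling then 2 h compound exposure, 37 °C; detection: luminescence with SteadyLite reagent, 15 min at room temperature; evaluation: percent signal gain over controls, blank-subtracted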
* marks the source's active call; other numbers are inactive results; . = no result shown.

SMILES	PERK inh	NF-kB expr up	APP 5'UTR act	STAT1 act	AHR act	MDM2 E3 inh
O=C(Cn1cc(C(F)(F)F)ccc1=O)OCC(=O)c1ccc[nH]1	.	.	.	.	5	.
N#C/C(=C/c1ccc(N2CCCCCC2)o1)c1ccc(Cl)cc1	-1	3.4*	6	92	1	.
N#CCCN(C(=O)COC(=O)c1cc2ccccc2oc1=O)c1ccccc1	.	.	.	.	16	.
O=C(c1cccs1)c1ccc(-c2cccs2)s1	1	5.3*	158*	77	0	-72
COC(=O)c1[nH]c(=O)c2ccccc2c1OCc1ccccc1	0	3.8*	0	99	1	0
O=C(O)CCc1ccc(-c2cccs2)n1CC(=O)Nc1ccccc1C(F)(F)F	1	0.94	10	105	-1	-1
CCOC(=O)c1c(-c2ccc(C)o2)csc1NC(=S)NC(=O)N(C)C	-1	0.74	4	94	57*	-9
COc1ccc(/C=C/C(=O)O/N=C(\N)c2ccccn2)cc1OC	.	.	.	.	7	.
COc1ccc(NC(=O)/C=C/c2cccc(F)c2)cn1	0	3.8*	135*	147*	0	-16
COc1cc(CNCc2cc(OC)ccc2OC)cc(OC)c1	.	.	.	.	9	.
Cc1[nH][nH]c(=O)c1N=Nc1ccc(Cl)cc1	0	1	9	118	51*	-18
O=C1c2cccc3cccc(c23)C(=O)N1c1nccs1	2	1.1	-7	105	-5	-7
CCCc1nnc(SCC(=O)NC2CC2)n1C	.	.	.	.	0	.
Cc1cc(NCCCn2ccnc2)n2nc(C)c(-c3ccc(Cl)cc3)c2n1	-2	0.6	-14	112	48*	-12
COc1ccccc1NC(=O)c1ccc(NC(=O)COC(=O)C2CCCCC2)cc1	1	1.2	0	107	8	-5
O=C(CNC(=O)c1ccccc1Cl)NCC(c1cccs1)N1CCOCC1 (stereo unspecified)	.	.	.	.	3	.
COc1ccc(C2CC(c3ccccc3)=NN2C(=O)CCCC(=O)O)cc1 (stereo unspecified)	.	.	.	.	1	.
CC(=O)Nc1sc2c(c1-c1nc3ccccc3s1)CN(C(C)C)CC2	.	.	.	.	74*	.
CC(=O)Nc1ccc(C(=O)/C=C/c2ccco2)cc1	0	1.3	38	101	4	-7
Cc1ccc(CNC(=O)c2cc3c(-c4ccc(Cl)cc4)nn(C)c3s2)o1	-1	0.78	6	76	46	-22
NC(=O)c1cc2ccccc2o/c1=N/NC(=O)c1cccs1	1	0.63	-1	134*	28	-9
Cc1cccc(OCCn2c(=O)sc3ccccc32)c1	1	3	87	136*	16	0
COc1ccc(-c2cc3nc(C)cc(N4CC(C)CC(C)C4)n3n2)cc1 (stereo unspecified)	0	1.2	-5	92	50*	5
CCCCCNC(=O)CSC1=N/C(=C\c2ccc(Cl)c(Cl)c2)C(=O)N1CC	3.0*	1.2	.	97	-1	-10
C/C(=N\Nc1ccc(Cl)c(C(=O)O)c1)c1ccc2c(c1)OCO2	1	1.9	22	131*	2	-6
SMILES	PERK inh	NF-kB expr up	APP 5'UTR act	STAT1 act	AHR act	MDM2 E3 inh
Cc1ccccc1CSc1nnc(-c2ccncc2)o1	2	1.3	-4	104	6	-14
O=C(CCSc1ccccc1)N1CCCC1	1	2.2	76	134*	6	-19
CC1=NN(C(N)=S)C(=O)C1N=Nc1cccc(C)c1 (stereo unspecified)	0	.	.	.	64*	.
Cc1cccn2c(=O)c3cc(C(=O)NCC4CCCO4)c(=N)n(CC4CCCO4)c3nc12 (stereo unspecified)	.	.	.	.	3	.
Cc1cccc(CSc2nnc3c(n2)[nH]c2ccccc23)c1	1	.	.	.	36	-17
COc1ccccc1CNC(=O)c1cnc2sccn2c1=O	.	.	.	.	53*	.
O=C(c1ccc([N+](=O)[O-])cc1[N+](=O)[O-])n1cnc2ccccc21	0	0.91	28	95	59*	-4
COc1ccc(-n2nc([N+](=O)[O-])c(=NCCc3ccc(C)cc3)n2O)cc1	1	1.3	7	104	19	-8
CN(C)CCCNC(=O)C1(O)c2cc(Br)ccc2NC(=O)N1c1c(F)cccc1F (stereo unspecified)	.	.	.	.	2	.
COc1ccc(Nc2nc(-c3c[nH]c4ccccc34)cs2)cc1	0	1.8	62	115	76*	-6
CCOc1ccc(NC(=O)Nc2ccc(Br)cn2)cc1	1	1.9	50	145*	1	-22
CN(C)C(=C(C#N)C#N)N1CCN(c2ccc(Cl)cc2)CC1	0	1	-14	100	68*	-7
C/C(=N\Nc1nc(C(C)(C)C)cs1)c1ccccc1	.	.	.	.	46	.
COc1ccc(C(=O)N=c2sc3ccccc3n2C)cc1	-1	8.1*	163*	141*	37	-20
CNC(=O)c1sc(-c2ccc(Cl)cc2)nc1C	1	2.1	.	142*	-2	-13
CCN=C1S/C(=C\c2cn(CC(=O)NCc3ccco3)c3ccccc23)C(=O)N1CC	.	.	.	.	3	.
O=C(Nc1nc2ccc(F)cc2s1)C1=COCCO1	.	.	.	.	48*	.
CN(C)c1ccc(S(=O)(=O)NCC(=O)NCCC2=CCCCC2)cc1[N+](=O)[O-]	.	.	.	.	1	.
CC(C)c1ccc2c(c1)[C@H]1OCC[C@H]1[C@@H](c1cccs1)N2	1	2	-86	111	70*	22
CC(NC(=O)c1ccccc1)C(=O)OCn1nnc2ccccc2c1=O (stereo unspecified)	.	.	.	.	1	.
C=CCn1cccc(C(=O)Nc2cc(OC)ccc2OC)c1=O	0	1.2	-23	104	60*	4
O=C1c2ccccc2C(=O)N1CCN1CCc2ccccc21	1	1.2	23	132*	3	-2
COc1cc(/C=N/NC(=O)CCn2c3ccccc3c3ccccc32)cc(OC)c1OC	0	1.2	9	102	13	-8
COc1ccc2cc(C(=O)C3CCCN(C(=O)c4cccnc4)C3)ccc2c1 (stereo unspecified)	.	.	.	.	18	.
CCCCC(=O)Nc1nc2c(OC)ccc(OC)c2s1	0	1.1	.	97	64*	-5
N/C(=N\OC(=O)c1cccc2ccccc12)c1ccccn1	-1	.	.	.	61*	-46
O=C(NCCNC(=O)c1ccccc1F)c1ccccn1	.	.	.	.	2	.
O=C(NNc1nc2ccc(F)cc2s1)c1cccc(F)c1	0	1.4	31	117	23	-11
C/C(=N/Nc1ccccc1[N+](=O)[O-])c1ccc([N+](=O)[O-])cc1	.	.	.	.	15	.
COc1ccc2occ(C(=O)c3ccccc3)c2c1	-1	0.92	36	135*	-4	-7
